Measured values taken from ChEMBL document CHEMBL1151962, “Identification of N,1,4,4-tetramethyl-8-{[4-(4-methylpiperazin-1-yl)phenyl]amino}-4,5-dihydro-1H-pyrazolo[4,3-h]quinazoline-3-carboxamide (PHA-848125), a potent, orally available cyclin dependent kinase inhibitor” (J Med Chem, 2009).
≈ marks a conversion by molar mass, not a printed value.

How the values were obtained:
[1] = target: T1, Aurora kinase A (Homo sapiens, UniProt O14965); assay: Inhibition of Aurora A
T1 sequence (O14965 whole entry): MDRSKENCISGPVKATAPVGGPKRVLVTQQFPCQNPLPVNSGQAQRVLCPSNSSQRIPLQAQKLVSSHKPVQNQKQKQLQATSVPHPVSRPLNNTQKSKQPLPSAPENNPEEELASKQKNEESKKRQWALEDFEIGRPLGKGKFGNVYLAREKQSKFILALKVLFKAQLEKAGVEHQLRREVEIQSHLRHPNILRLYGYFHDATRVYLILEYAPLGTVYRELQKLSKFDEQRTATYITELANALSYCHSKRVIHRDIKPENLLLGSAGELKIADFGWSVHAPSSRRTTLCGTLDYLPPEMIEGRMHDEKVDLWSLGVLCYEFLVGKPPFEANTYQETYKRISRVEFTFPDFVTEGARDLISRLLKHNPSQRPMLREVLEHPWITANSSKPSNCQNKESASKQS

[2] = target: Cyclin-dependent kinase 2 (Homo sapiens, UniProt P24941); assay: Inhibition of CDK2/Cyclin A
[3] = Solubility at pH 7; format: physicochemical; details: buffer
[4] = test system: A2780; assay: Antiproliferative activity against human A2780 cells after 72 hrs by cell Titer_Glo assay; format: functional, cell-based; details: A2780, 72 h
How it was run: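 A2780 cells were seeded at 10000–30000 cells/cm² in medium with 10% FCS. After 24 h they were treated with serial dilutions of compound, in two replicates. Cell amount was read by Cell Titer Glo 72 h after treatment. IC50 came from sigmoidal fitting.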

Compound	IC50 [1] [nM]	IC50 [2] [nM]	solubility [3] [µM]	IC50 [4] [nM]
Cn1nc(C(=O)NCCO)c2c1-c1nc(Nc3ccccc3)ncc1CC2	364	74	7 (≈ 2.55 µg/mL)	2380
CN1CCN(c2ccc(Nc3ncc4c(n3)-c3c(c(C(N)=O)nn3C)CC4)cc2)CC1	53	2	156 (≈ 65.3 µg/mL)	30
Cn1nc(C(=O)NCc2ccccc2)c2c1-c1nc(Nc3ccccc3)ncc1CC2	374	1050	1 (≈ 0.41 µg/mL)	580
CNC(=O)c1nn(C)c2c1C(C)(C)Cc1cnc(Nc3cccc(CN4CCN(C)CC4)c3)nc1-2	1180	59	162 (≈ 76.9 µg/mL)	570
Cn1nc(C(=O)NC2CCCC2)c2c1-c1nc(Nc3ccccc3)ncc1CC2	–	–	1 (≈ 0.388 µg/mL)	–
CNC(=O)c1nn(C)c2c1C(C)(C)Cc1cnc(Nc3ccc(N(C)C)cc3)nc1-2	855	59	56 (≈ 22.7 µg/mL)	500
CNC(=O)c1nn(C)c2c1C(C)(C)Cc1cnc(Nc3cccc(OC4CCN(C)CC4)c3)nc1-2	1580	47	160 (≈ 76.1 µg/mL)	390
CNC(=O)c1nn(C)c2c1C(C)(C)Cc1cnc(Nc3ccc(CN4CCN(C)CC4)cc3)nc1-2	1620	55	170 (≈ 80.7 µg/mL)	240
Cn1nc(C(=O)Nc2ccccc2)c2c1-c1nc(Nc3ccccc3)ncc1CC2	–	–	1 (≈ 0.396 µg/mL)	–
CNC(=O)c1nn(C)c2c1C(C)(C)Cc1cnc(Nc3cccc(CN4CCOCC4)c3)nc1-2	638	160	121 (≈ 55.8 µg/mL)	870
CNC(=O)c1nn(C)c2c1CCc1cnc(Nc3ccc(N4CCN(C)CC4)cc3)nc1-2	175	45	211 (≈ 91.3 µg/mL)	190
CNC(=O)c1nn(C)c2c1C(C)(C)Cc1cnc(Nc3ccc(CN4CCOCC4)cc3)nc1-2	535	36	133 (≈ 61.4 µg/mL)	350
CNC(=O)c1nn(C)c2c1C(C)(C)Cc1cnc(Nc3cccc(N4CCN(C)CC4)c3)nc1-2	1000	31	182 (≈ 83.8 µg/mL)	530
CNC(=O)c1nn(C)c2c1C(C)(C)Cc1cnc(Nc3cccc(N4CCOCC4)c3)nc1-2	625	248	51 (≈ 22.8 µg/mL)	700
Cn1nc(C(N)=O)c2c1-c1nc(Nc3ccccc3)ncc1CC2(C)C	> 10000	24	< 1	170
Cn1nc(C(=O)NC2CC2)c2c1-c1nc(Nc3ccccc3)ncc1CC2	–	–	1 (≈ 0.36 µg/mL)	–

Other lines, results leading:

IC50 [1] [nM]	IC50 [2] [nM]	solubility [3] [µM]	IC50 [4] [nM]	Compound
30	1	47 (≈ 19.7 µg/mL)	30	CN1CCN(c2cccc(Nc3ncc4c(n3)-c3c(c(C(N)=O)nn3C)CC4)c2)CC1
582	17	98 (≈ 43.8 µg/mL)	50	CN1CCN(c2ccc(Nc3ncc4c(n3)-c3c(c(C(N)=O)nn3C)C(C)(C)C4)cc2)CC1
649	137	46 (≈ 20.6 µg/mL)	370	CNC(=O)c1nn(C)c2c1C(C)(C)Cc1cnc(Nc3ccc(N4CCOCC4)cc3)nc1-2
> 5000	35	206 (≈ 86.4 µg/mL)	110	CNC(=O)c1nn(C)c2c1C(C)(C)Cc1cnc(Nc3ccc(CN(C)C)cc3)nc1-2
–	–	1 (≈ 0.334 µg/mL)	–	CNC(=O)c1nn(C)c2c1CCc1cnc(Nc3ccccc3)nc1-2
1440	220	41 (≈ 16.6 µg/mL)	3010	CNC(=O)c1nn(C)c2c1C(C)(C)Cc1cnc(Nc3cccc(N(C)C)c3)nc1-2
1340	29	183 (≈ 87 µg/mL)	170	CNC(=O)c1nn(C)c2c1C(C)(C)Cc1cnc(Nc3ccc(OC4CCN(C)CC4)cc3)nc1-2
–	–	3 (≈ 0.961 µg/mL)	–	Cn1nc(C(N)=O)c2c1-c1nc(Nc3ccccc3)ncc1CC2
